In ChEMBL document CHEMBL4229460, “Design and biological evaluation of novel hybrids of 1, 5-diarylpyrazole and Chrysin for selective COX-2 inhibition” (Bioorg Med Chem, 2018):

Assays:
Format in all cases: functional
[1] = system: HeLa; experiment: Induction of apoptosis in human HeLa cells assessed as late apoptotic cells at 1.25 uM after 24 hrs by Annexin-V-FITC/propidium iodide staining based flow cytometry (reference value: 1.72%)
In short: (§1)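 HeLa seeded at 2 × 10⁵ cells/well. Dose series was 0, 1.25, 2.5, 5 and 10 μM for 24 h; time course was 5 μM for 12, 24, 36 or 48 h. Trypsinized and washed in ice-cold PBS, then stained in binding buffer with Annexin V-FITC and PI for 10 min in the dark. Flow cytometry scored early (Annexin⁺/PI⁻) and late (Annexin⁺/PI⁺) apoptotic cells.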

[2] = system: HeLa; experiment: Cell cycle arrest in human HeLa cells assessed as accumulation at G1 phase at 5 uM after 24 hrs by propidium iodide staining based flow cytometry (reference value: 55.51%)
[3] = system: HeLa; experiment: Cell cycle arrest in human HeLa cells assessed as accumulation at G2/M phase at 5 uM after 24 hrs by propidium iodide staining based flow cytometry (reference value: 21.45%)
[4] = system: HeLa; experiment: Induction of apoptosis in human HeLa cells assessed as live cells at 5 uM after 36 hrs by Annexin-V-FITC/propidium iodide staining based flow cytometry (reference value: 95.1%); in short: as §1
[5] = system: HeLa; experiment: Cell cycle arrest in human HeLa cells assessed as accumulation at S phase at 2.5 uM after 24 hrs by propidium iodide staining based flow cytometry (reference value: 18.16%)
[6] = system: HeLa; experiment: Induction of apoptosis in human HeLa cells assessed as necrotic cells at 10 uM after 24 hrs by Annexin-V-FITC/propidium iodide staining based flow cytometry (reference value: 0.242%); in short: as §1
[7] = system: HeLa; experiment: Disruption of mitochondrial membrane potential in human HeLa cells assessed as intact mitochondrial membrane at 1.25 uM after 12 hrs by JC1 staining based flow cytometry (reference value: 99.2%)

Work on `COc1ccc(-c2cc(COC(=O)COc3cc(O)c4c(=O)cc(-c5ccccc5)oc4c3)nn2-c2ccc(C)cc2)cc1` yielded an Activity [1] of 5.16%, an Activity [2] of 72.83% and an Activity [3] of 8.16%. For the same compound, the Activity [4] was 48.7%, the Activity [5] was 18.61% and the Activity [6] was 0.325%. For the same compound, the Activity [7] was 96.5%.
